High-throughput results (PubChem)
MC4R antagonist – antagonists of human melanocortin 4 receptor (MC4R). actives 0.48% (n = 360,000). AID 540295. inhibition, % at 6.5 µM. P32245. MC4R-expressing cells, MTII-stimulated cAMP, LANCE TR-FRET;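 active = inhibition above its plate's cutoff, the mean of tested wells on that plate plus 3 SD, cut at about 29% in these data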
Target sequence (P32245 whole entry, looked up): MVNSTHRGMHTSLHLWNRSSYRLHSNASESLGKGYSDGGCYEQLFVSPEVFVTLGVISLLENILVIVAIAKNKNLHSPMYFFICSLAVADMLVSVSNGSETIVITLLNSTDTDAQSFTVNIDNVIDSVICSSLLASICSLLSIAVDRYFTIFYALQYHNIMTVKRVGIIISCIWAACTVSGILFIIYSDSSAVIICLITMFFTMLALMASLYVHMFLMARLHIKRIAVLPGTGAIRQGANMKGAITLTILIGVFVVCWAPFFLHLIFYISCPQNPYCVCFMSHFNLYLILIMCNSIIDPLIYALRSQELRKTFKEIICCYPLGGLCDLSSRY
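Test system: U2OS cells stably expressing human melanocortin 4 receptor (MC4R); also added: Melanotan II challenge; compound: 6.5 µM single dose; timing: 30-min compound preincubation, 1-h Melanotan II challenge, 1-h detection, room temperature; signal: Eu-cAMP/anti-cAMP TR-FRET, emission 671 nm; repeats: one well per compound, no replicates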
CHOP UPR activ – activators of apoptotic arm of unfolded protein response (CHOP) | actives 0.34% (n = 330,000) | AID 449763 | CHO-CHOP luciferase reporter, UPR activation, luminescence; percent of tunicamycin response over DMSO baseline | activation, % at 10 µM;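 active = at 10 µM dose, activation of 40% or more, normalized to positive control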
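Evaluation: % reporter activation, DMSO baseline versus tunicamycin full activation; System: CHO-CHOP luciferase reporter cell line; Input: 500 cells/well; Incubation: 6 h compound treatment, 37 °C; Measured by: Steady-Glo luciferase luminescence; Dosing: one dose, 10 µM in 0.5% DMSO; Buffer or medium: F12 medium, 10% FBS; Benchmarks: positive tunicamycin 10 µg/mL, negative DMSO alone.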
MC4R ag barr – agonists of human melanocortin 4 receptor (MC4R) beta-arrestin; P32245; U2OS MC4R beta-arrestin complementation, luminescence; percent of melanotan II response, DMSO zero; actives 0.98% (n = 360,000); activation, % at 8.9 µM; AID 540308;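 active = activation above a per-plate cutoff, the mean activation of sample wells on that plate plus 3 SD, cut at about 8% in these data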
A1 inh – inhibitors of the anti-apoptotic protein A1, read as caspase activation; MEF A1-2A-BIM cells, Caspase-Glo 3/7 luminescence, 3 h; percent of clofoctol response, vehicle zero; caspase activation, % (test concentration not listed); actives 0.066% (n = 330,000);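 active = over half of replicate activation scores above 10%, or exactly half above 10 with the replicate mean above 10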
UPR XBP1 act – adaptive UPR (XBP1) activation; CHO-XBP1 luciferase reporter, IRE1-XBP1 UPR activation, luminescence; percent of tunicamycin response, DMSO as zero; actives 0.33% (n = 330,000); AID 463104; activation, % at 20 µM;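 active = versus positive control, 20 µM dose yields 30% or more activation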
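Material – CHO cell line with stable XBP1 luciferase reporter · Buffer or medium – F12 plus 10% FBS · Compound – single point, 20 µM final compound, 1% DMSO · Schedule – 16-18 h cell attachment at 37 °C, then 6 h compound exposure · Signal – Steady-Glo luminescence read · Benchmarks – high control tunicamycin 10 µg/mL final, low control DMSO vehicle only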
MC4R barr ag – human MC4R beta-arrestin agonism confirmation | shares compounds with MC4R ag barr | U2OS MC4R beta-arrestin recruitment, luminescence; scaled DMSO 0%, Melanotan II 100% | activation, % at 8.9 µM | actives 31% (n = 2,400);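 active = mean activation across replicates above the hit cutoff set in the earlier primary screen, cut at about 8% in these data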
MOR-DOR barr ag – counter-screen for MC4R agonists: agonists of mu-delta opioid heterodimer; shares compounds with MC4R ag barr; U2OS PathHunter beta-arrestin, beta-gal luminescence; percent of deltorphin B response, DMSO zero; activation, % at 9.2 µM; actives 5.8% (n = 2,400); AID 602194;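 active = mean activation across replicates exceeds the hit threshold derived in the earlier primary screen, cut at about 18% in these data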
Numbers stand for hits. A selection: hits, their analogues and other compounds. The true share with any hit is near 2%.

How did COCCNC(=O)C1(C)CCCN(C(=O)c2c(F)ccc(C)c2F)C1 (centres undefined) do in these assays?
MC4R antagonist: inactive; MC4R ag barr: inactive

How did O=C(C[C@H]1C[C@@H]2c3cc(NC(=O)Nc4ccccc4)ccc3O[C@@H]2[C@@H](CO)O1)NCC1CC1 do in these assays?
MC4R antagonist: inactive; MC4R ag barr: inactive

Results for COc1ccccc1C(=O)NC(=O)CSc1ccc(C)c(C)c1 ?
MC4R antagonist: inactive; CHOP UPR activ: inactive; MC4R ag barr: inactive; A1 inh: inactive; UPR XBP1 act: inactive

How did Fc1cccc(/C=N/NC(=S)Nc2ccccc2Cl)c1 do in these assays?
MC4R antagonist: inactive; CHOP UPR activ: inactive; MC4R ag barr: inactive; A1 inh: inactive; UPR XBP1 act: inactive

How did NC(CCc1ccccc1)c1csc(Nc2ccc(C(F)(F)F)cn2)n1 (centres undefined) do in these assays?
MC4R antagonist: inactive; MC4R ag barr: 17; MC4R barr ag: inactive; MOR-DOR barr ag: inactive

Results for COc1cc(NC(=O)c2cc3c(=O)n(C)c4ccccc4c3n2C)cc(OC)c1OC ?
MC4R antagonist: inactive; CHOP UPR activ: inactive; MC4R ag barr: 30.7; A1 inh: inactive; UPR XBP1 act: inactive; MC4R barr ag: inactive; MOR-DOR barr ag: inactive

What do the screens show for `COc1cccc(-c2cc3c(=O)n(-c4ccccc4)c(=S)[nH]c3s2)c1`?
MC4R antagonist: inactive; CHOP UPR activ: inactive; MC4R ag barr: inactive; A1 inh: inactive; UPR XBP1 act: inactive

Results for CCCCCCSc1ccc(-c2nc3ccc(C)cn3c2NCc2ccccc2)cc1OC ?
MC4R antagonist: inactive; CHOP UPR activ: inactive; MC4R ag barr: inactive; A1 inh: inactive; UPR XBP1 act: inactive

What do the screens show for `CCN(CC)S(=O)(=O)c1ccc(C)c(C)c1`?
MC4R antagonist: inactive; CHOP UPR activ: inactive; MC4R ag barr: inactive; A1 inh: inactive; UPR XBP1 act: inactive

How did Cc1cc(C)nc(SCC(=O)N2CCCCC2)n1 do in these assays?
MC4R antagonist: inactive; CHOP UPR activ: inactive; MC4R ag barr: inactive; A1 inh: inactive; UPR XBP1 act: inactive

Results for CC/C(=N/Nc1cccc(C)c1)c1cnnc(SC)n1 ?
MC4R antagonist: inactive; CHOP UPR activ: inactive; MC4R ag barr: 21; A1 inh: inactive; UPR XBP1 act: inactive; MC4R barr ag: inactive; MOR-DOR barr ag: inactive

What do the screens show for `CCOC(=S)SCC(=O)Nc1nc(-c2ccccc2)cs1`?
MC4R antagonist: inactive; CHOP UPR activ: inactive; MC4R ag barr: inactive; A1 inh: inactive; UPR XBP1 act: inactive

Results for O=C1N/C(=N/N=C/c2ccco2)SC1Cc1ccccc1 (centres undefined) ?
MC4R antagonist: inactive; CHOP UPR activ: inactive; MC4R ag barr: inactive; A1 inh: inactive; UPR XBP1 act: inactive

What do the screens show for `COCCNC(=O)C1(C)CCCN(Cc2cn(C)c3ccccc23)C1` (centres undefined)?
MC4R antagonist: inactive; MC4R ag barr: inactive

Results for Cc1nc(NC(=O)c2cc3ccccc3o2)ccc1Br ?
MC4R antagonist: inactive; CHOP UPR activ: inactive; MC4R ag barr: 11; A1 inh: inactive; UPR XBP1 act: inactive; MC4R barr ag: inactive; MOR-DOR barr ag: inactive

How did c1ccc(OCCCn2nnc(-c3ccc(N4CCOCC4)cc3)n2)cc1 do in these assays?
MC4R antagonist: inactive; CHOP UPR activ: inactive; MC4R ag barr: 17; A1 inh: inactive; UPR XBP1 act: inactive; MC4R barr ag: inactive; MOR-DOR barr ag: inactive

Results for OC(c1cccc(Cl)c1)c1nc(/C=C/c2ccc(C(F)(F)F)cc2)cs1 (centres undefined) ?
MC4R antagonist: inactive; MC4R ag barr: inactive
